Source: ChEMBL document CHEMBL2331538, “Identification of inhibitors against interaction between pro-inflammatory sPLA2-IIA protein and integrin αvβ3” (Bioorg Med Chem Lett, 2013)
Calls of active or inactive are those of the source. No cut-off for these calls is given here.

Key:
[1] = biological target: T1, Phospholipase A2, membrane associated (Homo sapiens) (UniProt P14555); assay: Inhibition of sPLA2-IIA (unknown origin)-integrin alphaVbeta3 interaction in human K562 cells pretreated for 30 mins to immobilized sPLA2 before adding cells by phosphatase assay relative to BSA; assay type: cell-based
T1 sequence (whole entry): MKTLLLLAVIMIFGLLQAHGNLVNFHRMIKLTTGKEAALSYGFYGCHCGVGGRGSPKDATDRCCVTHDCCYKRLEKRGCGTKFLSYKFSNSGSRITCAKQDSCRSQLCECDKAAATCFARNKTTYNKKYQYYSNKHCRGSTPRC
Summary of the method: (§1)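 Wells coated with sPLA2-IIA and blocked with BSA were preincubated with compound (10 to 500 μM) for 30 min. Integrin αvβ3-transfected K562 erythroleukemia cells were then added for 1 h at 37 °C, and bound cells were quantified by phosphatase assay. IC50 and maximum inhibition were derived from dose-response experiments.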

[2] = biological target: T2, Phospholipase A2, membrane associated (Homo sapiens, UniProt P14555); assay: Inhibition of sPLA2-IIA (unknown origin)-integrin alphaVbeta3 interaction in human K562 cells pretreated for 30 mins to immobilized sPLA2 before adding cells by phosphatase assay; assay type: cell-based; summary of the method: as §1
T2 sequence (P14555 whole entry): T1 sequence (whole entry)

U-937 [3] = assay: Inhibition of sPLA2-IIA (unknown origin)-induced migration of human U937 cells after 20 hrs by chemotaxis assay
[4] = biological target: T3, Disintegrin and metalloproteinase domain-containing protein 15 (Homo sapiens) (UniProt Q13444); assay: Inhibition of ADAM15 (unknown origin)-integrin alphaVbeta3 interaction in human K562 cells pretreated at 200 uM for 30 mins to immobilized sPLA2 before adding cells by phosphatase assay; assay type: cell-based
T3 sequence (whole entry): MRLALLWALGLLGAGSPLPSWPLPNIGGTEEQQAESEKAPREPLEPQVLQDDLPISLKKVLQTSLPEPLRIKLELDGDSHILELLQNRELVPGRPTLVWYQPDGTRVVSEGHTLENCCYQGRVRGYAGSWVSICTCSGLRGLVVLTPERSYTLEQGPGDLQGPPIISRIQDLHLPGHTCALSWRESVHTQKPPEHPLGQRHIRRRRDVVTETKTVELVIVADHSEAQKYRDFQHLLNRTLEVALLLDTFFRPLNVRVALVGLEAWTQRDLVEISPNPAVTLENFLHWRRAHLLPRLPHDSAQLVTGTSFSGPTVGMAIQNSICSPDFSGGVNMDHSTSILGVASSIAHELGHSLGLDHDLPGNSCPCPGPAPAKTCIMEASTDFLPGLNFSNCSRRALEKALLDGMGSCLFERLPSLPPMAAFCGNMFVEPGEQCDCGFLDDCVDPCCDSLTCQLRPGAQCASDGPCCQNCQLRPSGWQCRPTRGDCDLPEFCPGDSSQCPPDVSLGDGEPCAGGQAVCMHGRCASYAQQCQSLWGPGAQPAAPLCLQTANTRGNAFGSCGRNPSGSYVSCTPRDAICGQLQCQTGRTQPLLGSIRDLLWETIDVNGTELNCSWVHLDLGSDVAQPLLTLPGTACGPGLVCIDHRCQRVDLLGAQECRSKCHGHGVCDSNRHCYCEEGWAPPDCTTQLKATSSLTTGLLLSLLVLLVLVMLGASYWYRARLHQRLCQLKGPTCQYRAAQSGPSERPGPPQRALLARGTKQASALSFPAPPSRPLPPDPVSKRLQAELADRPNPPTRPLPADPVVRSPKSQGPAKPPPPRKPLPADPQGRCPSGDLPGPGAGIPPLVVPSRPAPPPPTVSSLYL
Summary of the method: (§2)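 Specificity adhesion assay using αvβ3-transfected K562 cells. Wells were coated with either ADAM15 or sPLA2-IIA and blocked with BSA. Compound was used at 200 μM. Adherent cells were quantified by phosphatase assay. Means ± S.E., n=3.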

[5] = biological target: T1, Phospholipase A2, membrane associated (Homo sapiens); assay: Inhibition of sPLA2-IIA (unknown origin)-integrin alphaVbeta3 interaction in human K562 cells pretreated at 200 uM for 30 mins to immobilized sPLA2 before adding cells by phosphatase assay; assay type: cell-based; summary of the method: as §2
U-937 [6] = assay: Inhibition of sPLA2-IIA R47E/R100E mutant (unknown origin)-induced migration of human U937 cells after 20 hrs by chemotaxis assay; assay type: cell-based
[7] = biological target: T1, Phospholipase A2, membrane associated (Homo sapiens); assay: Inhibition of sPLA2-IIA (unknown origin)-induced migration of human U937 cells after 20 hrs by chemotaxis assay; assay type: cell-based; details: U-937
Summary of the method: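 Modified Boyden chamber (Transwell) chemotaxis assay. The lower chamber held sPLA2-IIA (40 ng/ml) with compound (4 to 16 μM), and U937 monocytic cells were placed in the upper chamber for 20 h at 37 °C. Migrated cells were counted. Means ± SE, n=4.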

Imax [1]	SMILES	further results
< 30%	CC(C)[C@H](NC(=O)[C@@H]1CCCN1C(=O)[C@@H](CC(N)=O)NC(=O)[C@@H](CCCNC(=N)N)NC(=O)[C@H](CCCCN)NC(=O)[C@H](Cc1c[nH]c2ccccc12)NC(=O)c1csc(-c2ccccn2)n1)C(=O)O	–
–	Cc1nc(NC(=O)c2ccccc2)sc1-c1cc(C(=O)NCC(=O)N[C@H](CCCN=C(N)N)C(=O)NCC(=O)N[C@H](CC(=O)O)C(=O)O)[nH]n1	IC50 [2]: 155 µM
inactive	N=C(N)NCCC[C@@H](NC(=O)CN)C(=O)NCC(=O)N[C@H](CC(=O)O)C(=O)N[C@H](CC(=O)O)C(=O)N[C@H](CC(=O)O)C(=O)O	–
inactive	Cc1nc(NC(=O)c2ccccc2)sc1-c1cc(C(=O)N[C@@H](C)C(=O)N[C@@H](Cc2c[nH]c3ccccc23)C(=O)N[C@H](CC(=O)O)C(=O)O)[nH]n1	–
–	Cc1nc(NC(=O)c2ccccc2)sc1-c1cc(C(=O)NCC(=O)N[C@H](CCCN=C(N)N)C(=O)O)[nH]n1	IC50 [2]: 262 µM
inactive	CC[C@H](C)[C@H](NC(=O)[C@@H](CC(=O)O)NC(=O)[C@H](Cc1c[nH]c2ccccc12)NC(=O)[C@H](C)N)C(=O)O	–
87%	Cc1nc(NC(=O)c2ccccc2)sc1-c1cc(C(=O)NCC(=O)N[C@H](CCCNC(=N)N)C(=O)NCC(=O)N[C@H](CC(=O)O)C(=O)O)[nH]n1	–
–	Cc1nc(NC(=O)c2ccccc2)sc1-c1cc(C(=O)NCC(=O)N[C@H](CCCN=C(N)N)C(=O)NCC(=O)O)[nH]n1	IC50 [2]: 217 µM
< 30%	C[C@H](NC(=O)[C@H](CCCCN)NC(=O)[C@H](Cc1ccc(O)cc1)NC(=O)[C@H](Cc1cnc[nH]1)NC(=O)c1cnccn1)C(=O)N[C@H](CC(N)=O)C(=O)N[C@H](C(=O)O)[C@@H](C)O	–
71%	C[C@H](NC(=O)[C@@H](CCCNC(=N)N)NC(=O)[C@@H](CC(N)=O)NC(=O)[C@@H](CCCNC(=N)N)NC(=O)[C@@H](Cc1ccccc1)NC(=O)c1ccc2nn3c(c2c1)OCc1cc(Cl)ccc1-3)C(=O)N[C@@H](Cc1ccc(O)cc1)C(=O)O	IC50 [2]: 85 µM
< 30%	CC(C)[C@H](NC(=O)CC1NC(=O)NC1=O)C(=O)N[C@H](CC(N)=O)C(=O)N[C@@H](Cc1c[nH]c2ccccc12)C(=O)N1CCC[C@H]1C(=O)N[C@@H](CCC(N)=O)C(=O)N[C@@H](CCC(N)=O)C(=O)O (stereo partly specified)	–
77%	Cc1nc(NC(=O)c2ccccc2)sc1-c1cc(C(=O)NCC(=O)N[C@H](CCCNC(=N)N)C(=O)O)[nH]n1	–
–	Cc1nc(NC(=O)c2ccccc2)sc1-c1cc(C(=O)NCC(=O)N[C@H](CCCN=C(N)N)C(=O)NCC(=O)N[C@H](CC(=O)O)C(=O)N[C@H](CC(=O)O)C(=O)N[C@H](CC(=O)O)C(=O)O)[nH]n1	IC50 [2]: 71 µM
< 30%	N=C(N)NCCC[C@@H](NC(=O)c1csc(-c2ccccn2)n1)C(=O)N[C@@H](Cc1c[nH]c2ccccc12)C(=O)N[C@@H](CCC(=O)O)C(=O)N[C@H](Cc1ccccc1)C(=O)O	–
93%	Cc1nc(NC(=O)c2ccccc2)sc1-c1cc(C(=O)NCC(=O)N[C@H](CCCNC(=N)N)C(=O)NCC(=O)N[C@H](CC(=O)O)C(=O)N[C@H](CC(=O)O)C(=O)N[C@H](CC(=O)O)C(=O)O)[nH]n1	inhibition (U-937 [3]): inactive; inhibition [4]: inactive; inhibition [5]: Active
inactive	Cc1nc(NC(=O)c2ccccc2)sc1-c1cc(C(=O)O)[nH]n1	–
85%	CC[C@H](C)[C@H](NC(=O)[C@@H](CC(=O)O)NC(=O)[C@H](Cc1c[nH]c2ccccc12)NC(=O)[C@H](C)NC(=O)c1cc(-c2sc(NC(=O)c3ccccc3)nc2C)n[nH]1)C(=O)O	inhibition (U-937 [6]): inactive; inhibition [4]: inactive; inhibition [5]: Active; IC50 [2]: 20 µM; inhibition [7]: Dose-dependent effect
inactive	Cc1nc(NC(=O)c2ccccc2)sc1-c1cc(C(=O)N[C@@H](C)C(=O)N[C@@H](Cc2c[nH]c3ccccc23)C(=O)O)[nH]n1	–
81%	Cc1nc(NC(=O)c2ccccc2)sc1-c1cc(C(=O)NCC(=O)N[C@H](CCCNC(=N)N)C(=O)NCC(=O)O)[nH]n1	–
98%	Cc1nc(NC(=O)c2ccccc2)sc1-c1cc(C(=O)NCC(=O)O)[nH]n1	–
inactive	Cc1nc(NC(=O)c2ccccc2)sc1-c1cc(C(=O)N[C@@H](C)C(=O)O)[nH]n1	–
inactive	Cc1nc(NC(=O)c2ccccc2)sc1-c1cc(C(=O)NCC(=O)N[C@H](CCCNC(=N)N)C(=O)NCC(=O)N[C@H](CC(=O)O)C(=O)N[C@H](CC(=O)O)C(=O)O)[nH]n1	–
